Measured values published in ChEMBL document CHEMBL2417460, “Synthesis and biological evaluation of berberine-thiophenyl hybrids as multi-functional agents: Inhibition of acetylcholinesterase, butyrylcholinesterase, and Aβ aggregation and antioxidant activity” (Bioorg Med Chem, 2013).
The source made the active and inactive calls. The calls are words filed in the database; no cut-off is given here.

Experiments:
[1] = molecular target: Amyloid-beta precursor protein (Homo sapiens) (UniProt P05067); test: Inhibition of amyloid beta (1-42) (unknown origin) aggregation at 20 uM after 48 hrs by thioflavin-T based fluorimetric assay relative to control
Chain of Amyloid-beta precursor protein (Homo sapiens) (P05067 whole entry): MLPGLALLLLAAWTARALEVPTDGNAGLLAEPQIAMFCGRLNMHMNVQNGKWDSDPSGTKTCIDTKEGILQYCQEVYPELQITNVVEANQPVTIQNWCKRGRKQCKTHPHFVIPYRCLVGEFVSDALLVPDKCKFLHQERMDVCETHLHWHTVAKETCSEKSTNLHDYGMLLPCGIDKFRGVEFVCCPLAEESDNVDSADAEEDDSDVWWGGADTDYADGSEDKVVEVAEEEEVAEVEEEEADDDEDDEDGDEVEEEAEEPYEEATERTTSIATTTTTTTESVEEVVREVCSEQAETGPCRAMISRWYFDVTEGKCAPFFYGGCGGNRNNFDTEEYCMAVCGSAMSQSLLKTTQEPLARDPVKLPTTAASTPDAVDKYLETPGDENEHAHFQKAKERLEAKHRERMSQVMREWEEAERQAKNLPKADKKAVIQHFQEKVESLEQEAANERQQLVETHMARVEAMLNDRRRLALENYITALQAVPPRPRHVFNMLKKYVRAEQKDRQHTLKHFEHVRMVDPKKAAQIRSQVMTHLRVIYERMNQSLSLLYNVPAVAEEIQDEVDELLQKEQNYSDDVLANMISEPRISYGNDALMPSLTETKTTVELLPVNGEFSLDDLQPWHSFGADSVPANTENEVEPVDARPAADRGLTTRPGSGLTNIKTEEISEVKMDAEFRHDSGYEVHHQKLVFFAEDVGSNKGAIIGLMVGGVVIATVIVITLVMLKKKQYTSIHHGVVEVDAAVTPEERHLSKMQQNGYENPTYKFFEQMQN
In short: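 HFIP-pretreated Aβ1–42 was resolubilised in 50 mM phosphate buffer, pH 7.4, and incubated at 37 °C for 48 h (50 μM final peptide) with or without compound at 20 μM. Samples were diluted into 50 mM glycine–NaOH, pH 8.0, containing thioflavin T and scanned for 300 s (ex 450/em 485 nm). Plateau values were averaged after subtracting ThT background.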

[2] = Antioxidant activity assessed as ratio of umol of trolox equivalent to umol of compound after 10 mins by oxygen radical absorbance capacity-fluorescein assay; assay type: functional
In short: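 Fluorescein 300 nM final was preincubated with antioxidant for 10 min at 37 °C, then AAPH was added to 12 mM final. Fluorescence (ex 485/em 535 nm) was read every 60 s for 4 h. Samples were run at […] against a Trolox calibration and an FL+AAPH blank in phosphate buffer. Results are expressed as Trolox equivalents, with mixtures in triplicate and ≥3 independent runs.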

[3] = molecular target: T1, Acetylcholinesterase (Electrophorus electricus, UniProt O42275); test: Inhibition of electric eel AChE using acetylthiocholine chloride as substrate preincubated for 15 mins prior to substrate addition by Ellman's method
T1 sequence (O42275 whole entry): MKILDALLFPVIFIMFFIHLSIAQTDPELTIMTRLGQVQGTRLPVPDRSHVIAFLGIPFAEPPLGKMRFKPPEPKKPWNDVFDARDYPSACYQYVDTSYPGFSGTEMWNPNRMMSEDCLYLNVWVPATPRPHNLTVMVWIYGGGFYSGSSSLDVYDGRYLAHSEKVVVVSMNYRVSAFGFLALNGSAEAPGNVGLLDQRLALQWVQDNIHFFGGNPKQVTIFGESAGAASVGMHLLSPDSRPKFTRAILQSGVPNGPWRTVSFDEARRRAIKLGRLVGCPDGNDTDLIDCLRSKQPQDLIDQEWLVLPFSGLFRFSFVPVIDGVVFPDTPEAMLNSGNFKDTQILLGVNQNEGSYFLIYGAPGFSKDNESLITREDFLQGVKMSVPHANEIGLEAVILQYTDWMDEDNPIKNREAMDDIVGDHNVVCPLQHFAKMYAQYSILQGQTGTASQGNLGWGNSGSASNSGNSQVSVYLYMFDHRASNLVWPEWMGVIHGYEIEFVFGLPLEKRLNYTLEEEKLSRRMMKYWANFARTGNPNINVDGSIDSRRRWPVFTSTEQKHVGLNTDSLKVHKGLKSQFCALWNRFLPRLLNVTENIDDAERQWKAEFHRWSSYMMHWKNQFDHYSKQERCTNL

[4] = Antioxidant activity assessed as H2O2 scavenging activity measured as compound remaining at 100 uM after 72 hrs by LC/MS analysis; assay type: functional
[5] = Antioxidant activity assessed as H2O2 scavenging activity at 100 uM after 72 hrs by spectrophotometric analysis; assay type: functional
In short: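 Compound solution was added to H2O2 (0.1 mM) in 0.1 M phosphate buffer, pH 7.4, and incubated for 72 h at 37 °C. Phenol red (0.2 mg/mL) plus horseradish peroxidase (0.4 mg/mL) was added; after 15 min, 1 M NaOH was added and absorbance read at 610 nm. Percent H2O2 reduction = (A_H2O2 − A_sample)/A_H2O2 × 100, with the control holding acetone and no compound.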

[6] = molecular target: T1, Acetylcholinesterase; test: Mixed-type inhibition of electric eel AChE using acetylthiocholine chloride as substrate by Lineweaver-Burk plot analysis
In short: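 Electric eel AChE was pre-incubated with inhibitor at 37 °C for 15 min in 0.1 M phosphate buffer, pH 8.0, with DTNB, then substrate was added. Absorbance at 412 nm was followed at 60 s intervals at 37 °C. Reciprocal plots of initial velocity versus substrate concentration defined the inhibition type.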

Oc1ccc(/C=C/c2cc(O)cc(O)c2)cc1 showed an inhibition [1] of 61.1%.
Work on COc1ccc2cc3[n+](cc2c1OCCCSc1ccccc1)CCc1cc2c(cc1-3)OCO2 yielded an Activity [2] of 0.94 equiv, an inhibition [1] of 70.6% and an IC50 [3] of 257 nM.
With COc1ccc2cc3[n+](cc2c1OCCSc1cccc(C)c1)CCc1cc2c(cc1-3)OCO2 the Activity [2] was 1.32 equiv, the inhibition [1] was 72.3% and the IC50 [3] was 207 nM.
With COc1ccc2cc3[n+](cc2c1OCCSc1ccccc1C)CCc1cc2c(cc1-3)OCO2 the Activity [4] was “Active”, the Activity [5] was “Active” and the Activity [2] was 1.11 equiv. For the same molecule, the inhibition [1] was 73.4%, the IC50 [3] was 77 nM and the Ki [6] was 71 nM.
For COc1ccc2cc3[n+](cc2c1OCCSc1ccc(Cl)cc1)CCc1cc2c(cc1-3)OCO2, the Activity [2] was 0.82 equiv and the IC50 [3] was 484 nM.
With COc1ccc2cc3[n+](cc2c1OCCSc1ccc(C)cc1)CCc1cc2c(cc1-3)OCO2 the Activity [2] was 1.86 equiv, the inhibition [1] was 70% and the IC50 [3] was 299 nM.
Molecule COc1ccc2cc3[n+](cc2c1OCCSc1ccccc1)CCc1cc2c(cc1-3)OCO2 has an Activity [2] of 0.89 equiv, an inhibition [1] of 70.4% and an IC50 [3] of 177 nM.
For CCc1ccccc1SCCOc1c(OC)ccc2cc3[n+](cc12)CCc1cc2c(cc1-3)OCO2, the Activity [2] was 1.01 equiv, the inhibition [1] was 74.8% and the IC50 [3] was 83 nM.
With COc1ccc2cc3[n+](cc2c1OC)CCc1cc2c(cc1-3)OCO2 the Activity [2] was 0.4 equiv and the inhibition [1] was 35.5%.
Work on COc1ccc2cc3[n+](cc2c1OCCSc1cccc(Cl)c1)CCc1cc2c(cc1-3)OCO2 yielded an Activity [2] of 0.47 equiv and an IC50 [3] of 233 nM.
For COc1ccccc1SCCOc1c(OC)ccc2cc3[n+](cc12)CCc1cc2c(cc1-3)OCO2, the Activity [2] was 1.94 equiv, the inhibition [1] was 76.8% and the IC50 [3] was 151 nM.
For COc1ccc2cc3[n+](cc2c1OCCCCCCSc1ccccc1)CCc1cc2c(cc1-3)OCO2, the Activity [2] was 0.77 equiv and the IC50 [3] was 972 nM.
Work on COc1ccc2cc3[n+](cc2c1OCCCCCSc1ccccc1)CCc1cc2c(cc1-3)OCO2 yielded an Activity [2] of 0.89 equiv and an IC50 [3] of 543 nM.
COc1ccc2cc3[n+](cc2c1OCCCCSc1ccccc1)CCc1cc2c(cc1-3)OCO2 showed an Activity [2] of 0.95 equiv, an inhibition [1] of 69.1% and an IC50 [3] of 192 nM.
Work on COc1ccc2cc3[n+](cc2c1OCCSc1ccccc1F)CCc1cc2c(cc1-3)OCO2 yielded an Activity [2] of 1.15 equiv, an inhibition [1] of 73.3% and an IC50 [3] of 87 nM.
COc1ccc2cc3[n+](cc2c1OCCSc1ccccc1Cl)CCc1cc2c(cc1-3)OCO2 gave an Activity [2] of 0.75 equiv, an inhibition [1] of 65.1% and an IC50 [3] of 42 nM. It also gave a Ki [6] of 18 nM.
